Starred links: 1 amine or outer side, 2 acyl side, 3 side chain; linkers in the order of their positions; H or OH if unused. Non-standard residues stand in square brackets, D forms with d. Residues, ends and D or L forms follow the SMILES beside them. *: point of attachment. 2Nal = N[C@@H](Cc1ccc2ccccc2c1)C(=O)O; Cyclopropanecarbonyl = O=C(C1CC1)*; NHPhenethyl = c1ccc(CCN*)cc1; Isovaleryl = CC(C)CC(=O)*; Isobutyryl = CC(C)C(=O)*; CO = O=C([*:1])[*:2]; NHBn = c1ccc(CN*)cc1; Propionyl = CCC(=O)*; Butyryl = CCCC(=O)*; NHPh = c1ccc(N*)cc1; Moc = COC(=O)*; For = O=C*
biological target: T1, DCN1-like protein 1 (Homo sapiens, UniProt Q96GG9); assay: Binding affinity to biotin labeled recombinant N-terminal His6-tagged human DCN1 (58 to 259 residues) expressed in Escherichia coli Rosetta2 cells by biolayer interferometry analysis
In short: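 Recombinant human DCN1 (58–259) was biotinylated at a 1:1 molar ratio in PBS for 2 h at 4 °C, dialyzed, then loaded on super streptavidin sensors from a 10 μg/mL solution. Blocked streptavidin sensors served as reference.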

T1 sequence (Q96GG9 whole entry, the tested form may be a part): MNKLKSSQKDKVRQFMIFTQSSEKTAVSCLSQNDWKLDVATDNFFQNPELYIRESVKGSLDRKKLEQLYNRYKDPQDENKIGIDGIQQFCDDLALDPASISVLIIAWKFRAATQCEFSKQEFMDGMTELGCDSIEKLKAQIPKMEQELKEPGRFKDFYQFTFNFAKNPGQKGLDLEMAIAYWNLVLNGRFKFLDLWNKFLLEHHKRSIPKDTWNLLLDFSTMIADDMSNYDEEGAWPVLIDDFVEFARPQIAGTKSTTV

Kd [nM]	Compound
4.1	CCC(=O)N[C@@H](Cc1nc2ccc(Cl)cc2s1)C(=O)N[C@H](C(=O)N[C@@H](CCCCN)C(=O)N[C@@H]1CCOc2ccccc21)C1CCCC1
8.1	CCC(=O)N[C@@H](Cc1nc2ccc(Cl)cc2s1)C(=O)N[C@H](C(=O)N[C@@H](CCCCN)C(=O)NC(c1ccccc1)c1ccccc1)C1CCCC1
31.8	CCC(=O)N[C@@H](Cc1nc2ccccc2s1)C(=O)N[C@H](C(=O)N[C@@H](CCCCN)C(=O)NC(c1ccccc1)c1ccccc1)C1CCCC1
8.3	CCC(=O)N[C@@H](Cc1nc2ccc(Cl)cc2s1)C(=O)N[C@H](C(=O)N[C@@H](CCCCN)C(=O)N[C@@H]1CCCc2ccccc21)C1CCCC1
56.4	CCC(=O)N[C@@H](Cc1ccc2ccccc2c1)C(=O)N[C@H](C(=O)N[C@@H](CCCCN)C(=O)NC(c1ccccc1)c1ccccc1)C1CCCC1
37	CCC(=O)N[C@@H](Cc1nc2ccc(F)cc2s1)C(=O)N[C@H](C(=O)N[C@@H](CCCCN)C(=O)NC(c1ccccc1)c1ccccc1)C1CCCC1
5.7	CCC(=O)N[C@@H](Cc1nc2ccc(Cl)cc2s1)C(=O)N[C@H](C(=O)N[C@@H](CCCCN(C)C)C(=O)N[C@@H]1CCOc2ccccc21)C1CCCC1

biological target: T1, DCN1-like protein 1; assay: Displacement of (S)-N1-((19S,22S)-26-Amino-19-carbamoyl-1-(3',6'-dihydroxy-3-oxo-3H-spiro[isobenzofuran-1,9'-xanthen]-5-yl)-1,13,21-trioxo-5,8,11-trioxa-2,14,20-triazahexacosan-22-yl)-2-((2S,5S,8S,11S,14S,17S,20S,23S,26S)-2-(3-amino-3-oxopropyl)-5,20-bis(4-aminobutyl)-14-benzyl-23-((S)-sec-butyl)-11-(hydroxymethyl)-8,17-diisobutyl-26-(naphthalen-2-ylmethyl)-4,7,10,13,16,19,22,25,28-nonaoxo-3,6,9,12,15,18,21,24,27-nonaazanonacosanamido)pentanediamide from recombinant N-terminal His6-tagged human DCN1 (58 to 259 residues) expressed in Escherichia coli Rosetta2 cells after 30 mins by fluorescence polarization assay

IC50 [nM]	Ki [nM]	Compound
128000	27500	CC[C@H](C)[C@H](NC(=O)[C@H](Cc1ccc2ccccc2c1)NC=O)C(=O)N[C@@H](CCCCN)C(=O)N[C@@H](CC(C)C)C(N)=O (For-[2Nal]IKL-NH2)
	380	CCC(=O)N[C@@H](Cc1ccc2ccccc2c1)C(=O)N[C@H](C(=O)N[C@@H](CCCCN)C(=O)N[C@H]1CCc2ccccc21)[C@@H](C)CC
	174	CCC(=O)N[C@@H](Cc1ccc2ccccc2c1)C(=O)N[C@@H](Cc1cccs1)C(=O)N[C@@H](CCCCN)C(=O)NC(c1ccccc1)c1ccccc1
	160	CCC(=O)N[C@@H](Cc1ccc2ccccc2c1)C(=O)N[C@H](C(=O)N[C@@H](CCCCN)C(=O)N[C@@H]1CCc2ccccc21)[C@@H](C)CC
	140	CCC(=O)N[C@@H](Cc1ccc2ccccc2c1)C(=O)N[C@H](C(=O)N[C@@H](CCCCN)C(=O)N[C@H]1CCCc2ccccc21)[C@@H](C)CC
> 50000		CC[C@H](C)[C@H](NC(=O)[C@H](Cc1ccc2ccccc2c1)NC(=O)OC)C(=O)N[C@@H](CCCCN)C(=O)N[C@@H](CC(C)C)C(N)=O (Moc-[2Nal]IKL-NH2)
> 100000		CC[C@H](C)[C@H](NC(=O)[C@@H](N)Cc1ccc2ccccc2c1)C(=O)N[C@@H](CCCCN)C(=O)N[C@@H](CC(C)C)C(N)=O (H-[2Nal]IKL-NH2)
3270	672	CCC(=O)N[C@@H](Cc1ccc2ccccc2c1)C(=O)N[C@@H](CC(F)(F)F)C(=O)N[C@@H](CCCCN)C(=O)NC(c1ccccc1)c1ccccc1
34900	7500	CCC(=O)N[C@@H](Cc1ccc2ccccc2c1)C(=O)N[C@H](C(=O)N[C@@H](CCCCN)C(=O)Nc1ccccc1)[C@@H](C)CC (Propionyl-[2Nal]-Ile-Lys-NHPh)
16800	3600	CC[C@H](C)[C@H](NC(=O)[C@H](Cc1ccc2ccccc2c1)NC(C)=O)C(=O)N[C@@H](CCCCN)C(=O)N[C@@H](CC(C)C)C(N)=O (Ac-[2Nal]IKL-NH2)
10800	2500	CCC(=O)N[C@@H](Cc1ccc2ccccc2c1)C(=O)N[C@H](C(=O)N[C@@H](CCCCN)C(=O)NCCc1ccccc1)[C@@H](C)CC (Propionyl-[2Nal]-Ile-Lys-NHPhenethyl)
> 20000		CC[C@H](C)[C@H](NC(=O)[C@H](Cc1ccc2ccccc2c1)NC(=O)CC(C)C)C(=O)N[C@@H](CCCCN)C(=O)N[C@@H](CC(C)C)C(N)=O (Isovaleryl-[2Nal]IKL-NH2)
16500	3500	CC[C@H](C)[C@H](NC(=O)[C@H](Cc1ccc2ccccc2c1)NC(=O)C(C)C)C(=O)N[C@@H](CCCCN)C(=O)N[C@@H](CC(C)C)C(N)=O (Isobutyryl-[2Nal]IKL-NH2)
613	97.3	CCC(=O)N[C@@H](Cc1ccc2ccccc2c1)C(=O)N[C@H](C(=O)N[C@@H](CCCCN)C(=O)NC(c1ccccc1)c1ccccc1)C1CCCCC1
550	84	CCC(=O)N[C@@H](Cc1ccc2ccccc2c1)C(=O)N[C@H](C(=O)N[C@@H](CCCCN)C(=O)N[C@@H]1CCCc2ccccc21)[C@@H](C)CC
	97	CCC(=O)N[C@@H](Cc1ccc2ccccc2c1)C(=O)N[C@H](C(=O)N[C@@H](CCCCN)C(=O)NC(c1ccccc1)c1ccccc1)[C@@H](C)CC
132	< 50	CCC(=O)N[C@@H](Cc1nc2ccc(Cl)cc2s1)C(=O)N[C@H](C(=O)N[C@@H](CCCCN)C(=O)NC(c1ccccc1)c1ccccc1)C1CCCC1
	50.7	CCC(=O)N[C@@H](Cc1nc2ccccc2s1)C(=O)N[C@H](C(=O)N[C@@H](CCCCN)C(=O)NC(c1ccccc1)c1ccccc1)C1CCCC1
37000	8000	CCCC(=O)N[C@@H](Cc1ccc2ccccc2c1)C(=O)N[C@H](C(=O)N[C@@H](CCCCN)C(=O)N[C@@H](CC(C)C)C(N)=O)[C@@H](C)CC (Butyryl-[2Nal]IKL-NH2)
	88.6	CCC(=O)N[C@@H](Cc1nc2cc(Cl)ccc2s1)C(=O)N[C@H](C(=O)N[C@@H](CCCCN)C(=O)NC(c1ccccc1)c1ccccc1)C1CCCC1
	224	CCC(=O)N[C@@H](Cc1nc2cc(F)ccc2s1)C(=O)N[C@H](C(=O)N[C@@H](CCCCN)C(=O)NC(c1ccccc1)c1ccccc1)C1CCCC1
4920	1030	CCC(=O)N[C@@H](Cc1nc2c(F)cccc2s1)C(=O)N[C@H](C(=O)N[C@@H](CCCCN)C(=O)NC(c1ccccc1)c1ccccc1)C1CCCC1
330	36.3	CCC(=O)N[C@@H](Cc1ccc2ccccc2c1)C(=O)N[C@H](C(=O)N[C@@H](CCCCN)C(=O)NC(c1ccccc1)c1ccccc1)C1CCCC1
	810	CCC(=O)N[C@@H](Cc1ccc2ccccc2c1)C(=O)N[C@H](C(=O)N[C@@H](CCCCN)C(=O)NCc1ccccc1)[C@@H](C)CC (Propionyl-[2Nal]-Ile-Lys-NHBn)
368	44.3	CCC(=O)N[C@@H](Cc1ccc2ccccc2c1)C(=O)N[C@@H](CC1CCCCC1)C(=O)N[C@@H](CCCCN)C(=O)NC(c1ccccc1)c1ccccc1
599000	130000	CC[C@H](C)[C@H](NC(=O)[C@H](CCSC)NC(C)=O)C(=O)N[C@@H](CCCCN)C(=O)N[C@@H](CC(C)C)C(N)=O (Ac-MIKL-NH2)
	54.4	CCC(=O)N[C@@H](Cc1nc2ccc(F)cc2s1)C(=O)N[C@H](C(=O)N[C@@H](CCCCN)C(=O)NC(c1ccccc1)c1ccccc1)C1CCCC1
5200	1100	CCC(=O)N[C@@H](Cc1ccc2ccccc2c1)C(=O)N[C@H](C(=O)N[C@@H](CCCCN)C(=O)N[C@@H](CC(C)C)C(N)=O)[C@@H](C)CC (Propionyl-[2Nal]IKL-NH2)
18500	4000	CC[C@H](C)[C@H](NC(=O)[C@H](Cc1ccc2ccccc2c1)NC(=O)NC)C(=O)N[C@@H](CCCCN)C(=O)N[C@@H](CC(C)C)C(N)=O ({NHMe-CO}-[2Nal]IKL-NH2)
25100	5400	CC[C@H](C)[C@H](NC(=O)[C@H](Cc1ccc2ccccc2c1)NC(=O)C1CC1)C(=O)N[C@@H](CCCCN)C(=O)N[C@@H](CC(C)C)C(N)=O (Cyclopropanecarbonyl-[2Nal]IKL-NH2)

Compound	IC50 [nM]	Ki [nM]
CCC(=O)N[C@@H](Cc1ccc2ccccc2c1)C(=O)N[C@@H](CC(C)(C)C)C(=O)N[C@@H](CCCCN)C(=O)NC(c1ccccc1)c1ccccc1		42.9

Reference: ChEMBL document CHEMBL4118105, “High-Affinity Peptidomimetic Inhibitors of the DCN1-UBC12 Protein-Protein Interaction” (J Med Chem, 2018)
